# p97 inhibitor: human p97 ATPase inhibition | recombinant p97 ATPase, Kinase-Glo ATP luminescence, 3 h | inhibition, % at 8 µM | actives 0.42% (n = 220,000) | AID 1481; in the data active = inhibition above about 15%;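 also: 0% = DMSO vehicle and 100% = wells lacking enzyme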
# RBBP9 inh: human RBBP9 hydrolase inhibition; recombinant RBBP9, FP-Rh probe fluorescence polarization; inhibition, % at 7.94 µM; actives 0.2% (n = 220,000);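 active = inhibition above the campaign mean of all tested compounds plus 3 SD, cut at about 14% in these data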;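 also: plate controls were DMSO wells with RBBP9 for no effect and wells lacking RBBP9 protein for full effect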
# Target sequence (O75884 whole entry, looked up): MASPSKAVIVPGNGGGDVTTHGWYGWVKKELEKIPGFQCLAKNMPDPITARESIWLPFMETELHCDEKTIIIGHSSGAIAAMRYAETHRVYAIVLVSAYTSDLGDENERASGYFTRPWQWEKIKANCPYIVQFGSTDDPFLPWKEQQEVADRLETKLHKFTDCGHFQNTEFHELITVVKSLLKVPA
#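 Material: RBBP9 protein. Amount: RBBP9 at 2.5 µM in dispensed solution, before mixing. Schedule: 30 min then 45 min, 25 °C. Medium: Tris buffer pH 8.0, NaCl, Pluronic. Measured by: fluorescence polarization. Measure: percent inhibition from mP, scaled between DMSO and no-protein wells. Replication: one well per compound.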
# TNF necrop inh: blocks TNF-alpha induced death of Jurkat FADD-/- cells | Jurkat FADD-/- TNF necroptosis rescue, ATP luminescence, 24 h; 0 = TNF only, 100 = no-TNF cells | activation (protection from cell death), % at 10 µM | actives 0.068% (n = 220,000);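 active = activation, meaning protection from cell death, of at least 50% relative to plate controls; inactive = activation below 50%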;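 also: necroptosis triggered by 40 ng/mL TNF-alpha added together with compound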
# M18AAP inhibitor: blocks P. falciparum M18 aspartyl aminopeptidase | recombinant PfM18AAP, H-Glu-NHMec fluorogenic cleavage | inhibition, % at 7.35 µM | actives 1.2% (n = 290,000);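 active = inhibition above the campaign mean inhibition over all tested compounds plus 3 SD, cut at about 28% in these data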;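 also: 0% = plate median of test compound wells and 100% = 2 mM ZnCl2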
# Wee1 stabilizer: blocks degradation of human Wee1 kinase | P30291 | HeLa Luc-Wee1K328M stability, luciferase luminescence; 100% = proteasome inhibitor MG132 effect | reporter increase, % at 5 µM | actives 1.2% (n = 220,000);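 active = activation above the mean of all tested compounds plus 3 SD, set per screening run, cut at about 8.8% in these data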;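 also: cells exposed to compound for 20 h before luminescence read; 0% = DMSO alone and 100% = MG132 at 30 µM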
# zVAD death inh: blocks zVAD induced death of L929 cells | L929 zVAD necroptosis rescue, ATP luminescence, 24 h; with zVAD 60 µM | viability rescue, % at 10 µM | actives 0.38% (n = 220,000) | AID 1377;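 active = activation, scaled between plate controls, above about 75%, limit read from the data; inactive = activation under that limit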;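 also: 0% = zVAD with DMSO and 100% = DMSO alone without zVAD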
# * hit, by the source's call; . = no result shown. Sampled rows, rich in hits. Any-hit rate of the full collection: about 2.7%.
SMILES,p97 inhibitor,RBBP9 inh,TNF necrop inh,M18AAP inhibitor,Wee1 stabilizer,zVAD death inh
CN1OC2C(=O)N(c3ccccc3)C(=O)C2C1c1ccc(F)cc1 (centres undefined),0.9,-2.2,-1.3,-4.9,16.7*,0.1
CCc1nnc(NC(=O)CSc2nnc(-c3cc4ccccc4cc3O)n2CCOC)s1,17.0*,-5.0,0.2,-4.9,-0.1,0.7
COc1ccc2sc(NC(C)=O)nc2c1,-0.7,-5.3,-0.1,1.4,1.7,56.7
O=C(CSc1nc2scc(-c3ccco3)c2c(=O)n1-c1ccccc1)N1CCOCC1,3.5,6.3,1.7,-1.9,-1.9,2.8
O=C(NCc1ccco1)c1ccc(COc2ccccc2Cl)cc1,-6.5,-15.5,0.9,5.6,13.1*,-0.1
O=C(O)/C=C/c1ccc2noc(-c3ccccc3)c2c1,5.8,-4.2,-0.6,6.5,26.2*,1.1
CN(NC1CC(=O)N(c2ccccc2)C1=O)c1ccccc1 (centres undefined),1.3,-6.2,2.4,-3.4,11.3*,0.4
Clc1ccc(OCc2cn3cccnc3n2)c2ncccc12,-2.2,2.0,-0.3,-2.6,10.6*,0.0
CCN(CCCNC(=O)CCc1nc(-c2ccc(OC)cc2)no1)c1cccc(C)c1,9.3,-1.3,-1.2,31.7*,-1.5,0.4
O=C(COC(=O)/C=C/c1cccc(F)c1)Nc1ncccn1,-1.4,-4.7,0.6,-9.1,-0.9,0.4
COc1ccccc1-c1nc(S(=O)(=O)c2ccccc2)c(N2CCOCC2)o1,.,.,.,-10.6,.,.
O=C(c1ccc(Cl)cc1[N+](=O)[O-])N1CCN(c2ccccn2)CC1,2.0,2.2,-0.3,4.0,9.3*,-0.3
CCOC(=O)/C(=N/Nc1ccc(Cl)cc1)Sc1nnnn1-c1ccc(C)cc1,5.7,-3.5,1.0,-9.2,10.8*,1.2
CCc1cc2c(C)ccc(C)c2nc1SCC(=O)Nc1cc(C)on1,.,.,.,-2.8,.,.
Nc1ccc(C(=O)Nc2nc3ccccc3s2)cc1,-4.0,-10.2,-2.1,2.8,8.9*,1.9
CCOC(=O)CN1C(=O)S/C(=C/c2cccc([N+](=O)[O-])c2O)C1=O,-0.1,-2.9,-1.7,5.0,10.5*,9.1
COc1ccc(CCC(=O)NNC(=O)Nc2cccc(Cl)c2)cc1,.,.,.,-1.6,.,.
CCC1OC2(C)OC(=N)C1(C#N)C(C#N)(C#N)C2c1ccccc1 (centres undefined),3.3,3.2,0.7,0.5,0.1,2.4
CCOC(=O)c1c(N/N=C/c2ccncc2)n[nH]c1C,1.5,-6.2,5.1,-1.8,-0.7,2.8
CC1C/C(=N/Nc2nc3ccccc3[nH]2)CC(C)(C)C1 (centres undefined),6.1,8.6,2.2,14.2,10.4*,0.7
COc1cc(C2SCCS2)cc(Br)c1Oc1ncccc1[N+](=O)[O-],2.6,-4.3,-1.8,-2.1,13.4*,-0.4
N#Cc1ccc(NC(=O)COC(=O)CCc2nc3ccccc3c(=O)[nH]2)cc1,3.0,-6.8,-1.1,-4.2,9.7*,-0.6
Cc1ccc(N/N=C(\Cc2nc3ccccc3[nH]2)c2ccccc2)cc1,5.8,0.9,-5.9,-3.7,16.1*,-0.8
CC1CCC/C(=C\Nc2ccc(C(=O)O)c(O)c2)C1=O (centres undefined),8.9,8.1,0.9,25.7,-0.4,0.8
O=C(NCc1ccco1)c1ccc(COc2cccc3ccccc23)cc1,3.3,-10.1,2.3,5.5,4.1,1.6
SMILES,p97 inhibitor,RBBP9 inh,TNF necrop inh,M18AAP inhibitor,Wee1 stabilizer,zVAD death inh
Nc1cc(=O)nc(SCC(=O)Nc2ccccc2Cl)n1-c1ccccc1,1.6,-6.3,0.1,1.8,0.8,1.8
CCOc1ccc(C(c2c(C)[nH][nH]c2=O)c2c(C)[nH][nH]c2=O)cc1OC,1.3,-2.5,-6.7,27.0,0.7,-0.1
CC1=CCC(/C=N\Nc2nnc3c(n2)[nH]c2ccccc23)CC1 (centres undefined),6.0,-8.2,1.0,35.8*,0.6,3.9
COc1ccc2ccccc2c1C1CC(=O)N2CN(C3CCCCC3)CSC2=C1C#N (centres undefined),1.9,1.7,0.1,21.9,-1.4,2.4
CCOc1ccc(C(=O)N(CN2CCCC2=O)c2ccccc2)cc1,3.2,-8.9,-1.2,5.5,13.0*,0.9
COC(=O)c1ccccc1NC(=O)CSc1n[nH]c(C)n1,-4.7,-13.0,0.9,30.3*,-0.1,1.4
O=C(Nc1ncn[nH]1)c1cc([N+](=O)[O-])ccc1Cl,.,.,.,30.0*,.,.
CN(C)c1ccc(P(=O)(OC2CCCCC2)C(O)c2ccccn2)cc1 (centres undefined),5.0,2.5,1.5,-9.2,-4.1,1.2
CC1CCc2c(C(=O)NCc3ccccn3)csc2C1 (centres undefined),4.2,0.4,2.1,1.1,9.0*,0.2
CN1c2ccccc2Sc2cc(N)ccc21,.,.,.,36.9*,.,.
Cc1nnc(SCC(=O)NC23CC4CC(CC(C4)C2)C3)s1,0.3,-4.5,0.9,-1.1,6.8,0.6
CCN(CC)C(=O)c1c(NC(=O)c2ccccc2)sc(C)c1C,14.7*,-8.9,-0.3,-0.6,-2.2,-0.2
CCOC(=O)c1ccc(-c2ccc(/C=N/NC(=O)Cc3nnc(N)s3)o2)cc1,3.0,0.3,0.7,28.9*,0.2,-0.2
C/C(=N\NC(=O)Cc1csc(N2CCOCC2)n1)c1ccccc1,-3.1,-4.2,-0.6,1.6,-0.1,0.0
COc1ccccc1N(CC(=O)NC1CCCC1)C(=O)CNC(=O)c1cccs1,.,.,.,-2.6,.,.
N#CC1=C(N)Oc2n[nH]c(-c3ccccc3)c2C1c1cccnc1 (centres undefined),5.5,2.1,-3.0,4.4,2.6,0.8
OCCC1CN(Cc2cc(F)ccc2-n2cccn2)CCN1Cc1ccc(F)cc1 (centres undefined),0.6,5.3,-0.8,-4.0,0.3,-0.1
Cc1cc(N2CCCC2)ccc1NC(=O)CN1C(=O)NC(C)(c2ccccc2)C1=O (centres undefined),.,.,.,29.9*,.,.
Nc1cccc2c(=O)c3ccccc3[nH]c12,.,.,.,29.1*,.,.
CCC(=O)c1ccccc1OCCCCn1cncn1,.,.,.,-3.7,.,.
Cc1ccc(-n2c(N)c(C(=O)N3CCCCC3)sc2=S)cc1,-1.1,-8.7,0.1,-25.2,-1.5,0.1
Cc1ccc2c(c1)C(=O)C(=O)N2CCOc1ccccc1,4.0,4.4,-9.0,38.7*,-0.4,-2.7
COc1ccc(OC)c(Nc2nc(NCc3ccco3)nc(N)c2[N+](=O)[O-])c1,9.6,4.9,5.2,-0.5,8.9*,1.3
CCOc1ccc(-n2c(C)nc3cc(C(=O)NCc4ccco4)ccc32)cc1,-7.2,-6.5,-0.4,-7.4,9.5*,-0.1
O=C(NNS(=O)(=O)c1ccc(Br)cc1)c1csnn1,8.8,9.1,-0.3,30.3*,0.0,0.7
CCOCCCNC(=O)C1CCN(S(=O)(=O)CC)CC1,4.2,1.9,-0.1,1.8,14.8*,0.7
COc1ccccc1Nc1nc(N)nc(CSC(=S)N2CCCCC2C)n1 (centres undefined),-0.1,4.3,3.4,3.2,2.5,0.9
CCCOc1ccc(/C=N\NC(=O)CCc2n[nH]c(=O)[nH]c2=O)cc1OC,-4.2,-5.3,0.0,-8.4,9.6*,0.5

# Screens as filed in PubChem BioAssay.
